Test results from ChEMBL document CHEMBL1828575, “Design, synthesis and antiproliferative activities of biarylolefins based on polyhydroxylated and carbohydrate scaffolds” (Eur J Med Chem, 2011).

What was measured:
Type in all cases: functional
NCI-H322M [1] = assay: Cytotoxicity against human NCI-H322M cells assessed as cellular growth at 10 uM after 48 hrs by SRB assay
In short: (§1)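 NCI-60 panel lines grown in RPMI 1640 with 5% FBS and 2 mM L-glutamine. Plated at 5000–40,000 cells/well and preincubated 24 h at 37 °C, 5% CO₂, with time-zero plates fixed in TCA. Compounds, dissolved in DMSO and diluted in medium, were applied for 48 h. Cells were TCA-fixed (10% final for adherent, 16% for suspension) and stained with 0.4% SRB in 1% acetic acid. Dye was solubilised in 10 mM Tris base and read at 515 nm; growth was expressed as a percentage of untreated control.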

COLO 205 [2] = assay: Antitumor activity against human COLO205 cells after 48 hrs by SRB assay; details: COLO 205, 48 h
In short: (§2)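 NCI60 panel in RPMI 1640 with 5% FBS and 2 mM L-glutamine. Cells were plated at 5000–40,000/well by doubling time, held 24 h, then time-zero plates were TCA-fixed. Five concentrations (10-fold or half-log dilutions of DMSO stocks) were applied for 48 h at 37 °C, 5% CO2. Cells were fixed with cold TCA (10% final adherent, 16% suspension) and stained with 0.4% SRB. Bound dye was dissolved in 10 mM Tris and read at 515 nm. GI50, TGI and LC50 were calculated per line.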

HCT-116 [3] = assay: Antitumor activity against human HCT116 cells after 48 hrs by SRB assay; details: HCT-116, 48 h; in short: as §2
HCT-116 [4] = assay: Cytotoxicity against human HCT116 cells assessed as cellular growth at 10 uM after 48 hrs by SRB assay
In short: (§3)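 NCI60 single-dose screen of cells in RPMI 1640 with 5% FBS and 2 mM L-glutamine, preincubated 24 h at 37 °C, 5% CO₂. Cells were then exposed 48 h to compound added from DMSO stock. TCA-fixed, stained with 0.4% SRB in 1% acetic acid, dye solubilised in 10 mM Tris base and read at 515 nm. Growth is given as percent of untreated control.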

HOP-62 = assay: Antitumor activity against human HOP62 cells after 48 hrs by SRB assay; details: HOP-62, 48 h; in short: as §2
SK-MEL-28 = assay: Antitumor activity against human SK-MEL-28 cells after 48 hrs by SRB assay; details: SK-MEL-28, 48 h
In short: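 NCI60 panel cells grown in RPMI 1640 with 5% FBS and 2 mM L-glutamine, plated at 5000–40,000 cells/well and preincubated 24 h at 37 °C, 5% CO₂. Compound was added from DMSO at five concentrations, 10-fold or 1/2 log dilutions, then incubated 48 h.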

MDA-MB-231 [5] = assay: Cytotoxicity against human MDA-MB-231 cells assessed as cellular growth at 10 uM after 48 hrs by SRB assay; in short: as §1
OVCAR-8 = assay: Antitumor activity against human OVCAR8 cells after 48 hrs by SRB assay; details: OVCAR-8, 48 h; in short: as §2
[6] = Cytotoxicity against human NCI60 cells assessed as cellular growth at 10 uM after 48 hrs by SRB assay relative to untreated control; in short: as §1
A498 = assay: Antitumor activity against human A498 cells after 48 hrs by SRB assay; details: A498, 48 h; in short: as §2
MDA-MB-231 [7] = assay: Antitumor activity against human MDA-MB-231 cells after 48 hrs by SRB assay; details: MDA-MB-231, 48 h; in short: as §2
BT-549 = assay: Antitumor activity against human BT549 cells after 48 hrs by SRB assay; details: BT-549, 48 h
In short: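 NCI60 screen: cells grown in RPMI 1640 with 5% FBS and 2 mM L-glutamine, plated at 5000–40,000 cells/well by doubling time, preincubated 24 h at 37 °C with 5% CO2. Compounds were diluted from DMSO stocks and given for 48 h, at five concentrations for dose response. A time-zero plate was TCA-fixed. Cells were TCA-fixed, stained with 0.4% SRB and read at 515 nm, with growth expressed relative to untreated controls.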

SF-295 = assay: Cytotoxicity against human SF295 cells assessed as cellular growth at 10 uM after 48 hrs by SRB assay; in short: as §1
MDA-MB-468 = assay: Antitumor activity against human MDA-MB-468 cells after 48 hrs by SRB assay; details: MDA-MB-468, 48 h; in short: as §2
RPMI-8226 = assay: Cytotoxicity against human RPMI8226 cells assessed as cellular growth at 10 uM after 48 hrs by SRB assay; in short: as §1
NCI-H322M [8] = assay: Antitumor activity against human NCI-H322M cells after 48 hrs by SRB assay; in short: as §2
OVCAR-3 = assay: Antitumor activity against human OVCAR3 cells after 48 hrs by SRB assay; details: OVCAR-3, 48 h; in short: as §2
NCI-H522 = assay: Cytotoxicity against human NCI-H522 cells assessed as cellular growth at 10 uM after 48 hrs by SRB assay; in short: as §1
SF-539 = assay: Cytotoxicity against human SF539 cells assessed as cellular growth at 10 uM after 48 hrs by SRB assay; in short: as §1
CCRF-CEM = assay: Cytotoxicity against human CCRF-CEM cells assessed as cellular growth at 10 uM after 48 hrs by SRB assay; in short: as §3
COLO 205 [9] = assay: Cytotoxicity against human COLO205 cells assessed as cellular growth at 10 uM after 48 hrs by SRB assay; in short: as §3
MDA-MB-435 = assay: Cytotoxicity against human MDA-MB-435 cells assessed as cellular growth at 10 uM after 48 hrs by SRB assay; in short: as §1
[10] = read-out: LC50 (the source's name)
[11] = read-out: pLC50 (the source's name) (converted)

In the case of `COc1cc(/C(=C2\O[C@@H]([C@H]3COC(C)(C)O3)[C@H]3OC(C)(C)O[C@@H]23)c2ccc3ccccc3c2)cc(OC)c1OC`, the Activity (NCI-H322M [1]) is reported as 55.06%, the GI50 (COLO 205 [2]; read-out: GI50) is reported as 6.97 µM and the CC50 (COLO 205 [2]; [10]) is reported as greater than 100 µM. The TGI (COLO 205 [2]; read-out: TGI) was greater than 100 µM, the GI50 (COLO 205 [2]; read-out: pGI50 (converted)) was 6.92 µM and the CC50 (COLO 205 [2]; [11]) was greater than 100 µM. The TGI (COLO 205 [2]; read-out: pTGI (converted)) was greater than 100 µM, the GI50 (HCT-116 [3]) was 2.51 µM and the LC50 (concentration giving 50% net cell kill) (HCT-116 [3]) was 20.6 µM. For the same molecule, the TGI (HCT-116 [3]) was 5.7 µM, the Activity (HCT-116 [4]) was 58.36% and the GI50 (HOP-62) was 9.78 µM. The TGI (HOP-62) was 31.4 µM, the CC50 (HOP-62; [10]) was 99.8 µM and the LC50 (50% lethal concentration) (SK-MEL-28) was greater than 100 µM. The GI50 (SK-MEL-28; read-out: GI50) was 2.86 µM, the TGI (SK-MEL-28; read-out: TGI) was 96.5 µM and the GI50 (SK-MEL-28; read-out: pGI50 (converted)) was 2.88 µM. It also gave a CC50 (SK-MEL-28; [11]) greater than 100 µM, a TGI (SK-MEL-28; read-out: pTGI) greater than 100 µM and an Activity (MDA-MB-231 [5]) of 13.6%. It also gave a GI50 (OVCAR-8; read-out: GI50) of 3.69 µM, a CC50 (OVCAR-8; [10]) greater than 100 µM and a TGI (OVCAR-8; read-out: TGI) greater than 100 µM. The GI50 (OVCAR-8; read-out: pGI50 (converted)) was 4.37 µM, the CC50 (OVCAR-8; [11]) was greater than 100 µM and the TGI (OVCAR-8; read-out: pTGI) was greater than 100 µM. It also gave an Activity [6] of 30%, a GI50 (A498; read-out: GI50) of 17.8 µM and a CC50 (A498; [10]) greater than 100 µM. The TGI (A498; read-out: TGI) was 74.6 µM, the GI50 (A498; read-out: pGI50 (converted)) was 4.37 µM and the CC50 (A498; [11]) was greater than 100 µM. It also gave a TGI (A498; read-out: pTGI (converted)) greater than 100 µM, a GI50 (MDA-MB-231 [7]) of 6.28 µM and a TGI (MDA-MB-231 [7]) of 69.7 µM. The CC50 (MDA-MB-231 [7]; [10]) was greater than 100 µM, the CC50 (BT-549; [10]) was greater than 100 µM and the GI50 (BT-549; read-out: pGI50 (converted)) was 3.24 µM. It also gave a CC50 (BT-549; [11]) greater than 100 µM, a TGI (BT-549; read-out: pTGI (converted)) of 8.13 µM and an Activity (SF-295) of 48.59%. The GI50 (MDA-MB-468; read-out: GI50) was 4.02 µM, the CC50 (MDA-MB-468; [10]) was greater than 100 µM and the TGI (MDA-MB-468; read-out: TGI) was 21.1 µM. The GI50 (MDA-MB-468; read-out: pGI50 (converted)) was 3.98 µM, the CC50 (MDA-MB-468; [11]) was greater than 100 µM and the TGI (MDA-MB-468; read-out: pTGI (converted)) was 20.9 µM. The Activity (RPMI-8226) was 36.83%, the GI50 (NCI-H322M [8]; read-out: GI50) was 6.74 µM and the CC50 (NCI-H322M [8]; [10]) was greater than 100 µM. For the same molecule, the TGI (NCI-H322M [8]; read-out: TGI) was greater than 100 µM, the GI50 (NCI-H322M [8]; read-out: pGI50 (converted)) was 5.75 µM and the CC50 (NCI-H322M [8]; [11]) was greater than 100 µM. It also gave a TGI (NCI-H322M [8]; read-out: pTGI) greater than 100 µM, a GI50 (OVCAR-3) of 2.39 µM and a TGI (OVCAR-3) of 5.67 µM. It also gave a CC50 (OVCAR-3; [10]) of 21.7 µM, an Activity (NCI-H522) of 8.05% and an Activity (SF-539) of 26.42%. The Activity (CCRF-CEM) was 82.21%, the Activity (COLO 205 [9]) was 66.91% and the Activity (MDA-MB-435) was 26.19%.
